ChEMBL document CHEMBL2046412, “Xanthine oxidase inhibitory activity of constituents of Cinnamomum cassia twigs” (Bioorg Med Chem Lett, 2012)

Experiments:
[1] = target: T1, Xanthine dehydrogenase/oxidase (Homo sapiens, UniProt P47989); test: Inhibition of xanthine oxidase- mediated uric acid formation at 50 ug/mL after 5 mins by spectrophotometry
[2] = target: T1, Xanthine dehydrogenase/oxidase; test: Inhibition of xanthine oxidase- mediated uric acid formation after 5 mins by spectrophotometry
Method in brief: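 Inhibition was taken relative to uric acid formed in the uninhibited control, and IC50 was derived from the mean of triplicate measurements.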

T1 sequence (P47989 whole entry): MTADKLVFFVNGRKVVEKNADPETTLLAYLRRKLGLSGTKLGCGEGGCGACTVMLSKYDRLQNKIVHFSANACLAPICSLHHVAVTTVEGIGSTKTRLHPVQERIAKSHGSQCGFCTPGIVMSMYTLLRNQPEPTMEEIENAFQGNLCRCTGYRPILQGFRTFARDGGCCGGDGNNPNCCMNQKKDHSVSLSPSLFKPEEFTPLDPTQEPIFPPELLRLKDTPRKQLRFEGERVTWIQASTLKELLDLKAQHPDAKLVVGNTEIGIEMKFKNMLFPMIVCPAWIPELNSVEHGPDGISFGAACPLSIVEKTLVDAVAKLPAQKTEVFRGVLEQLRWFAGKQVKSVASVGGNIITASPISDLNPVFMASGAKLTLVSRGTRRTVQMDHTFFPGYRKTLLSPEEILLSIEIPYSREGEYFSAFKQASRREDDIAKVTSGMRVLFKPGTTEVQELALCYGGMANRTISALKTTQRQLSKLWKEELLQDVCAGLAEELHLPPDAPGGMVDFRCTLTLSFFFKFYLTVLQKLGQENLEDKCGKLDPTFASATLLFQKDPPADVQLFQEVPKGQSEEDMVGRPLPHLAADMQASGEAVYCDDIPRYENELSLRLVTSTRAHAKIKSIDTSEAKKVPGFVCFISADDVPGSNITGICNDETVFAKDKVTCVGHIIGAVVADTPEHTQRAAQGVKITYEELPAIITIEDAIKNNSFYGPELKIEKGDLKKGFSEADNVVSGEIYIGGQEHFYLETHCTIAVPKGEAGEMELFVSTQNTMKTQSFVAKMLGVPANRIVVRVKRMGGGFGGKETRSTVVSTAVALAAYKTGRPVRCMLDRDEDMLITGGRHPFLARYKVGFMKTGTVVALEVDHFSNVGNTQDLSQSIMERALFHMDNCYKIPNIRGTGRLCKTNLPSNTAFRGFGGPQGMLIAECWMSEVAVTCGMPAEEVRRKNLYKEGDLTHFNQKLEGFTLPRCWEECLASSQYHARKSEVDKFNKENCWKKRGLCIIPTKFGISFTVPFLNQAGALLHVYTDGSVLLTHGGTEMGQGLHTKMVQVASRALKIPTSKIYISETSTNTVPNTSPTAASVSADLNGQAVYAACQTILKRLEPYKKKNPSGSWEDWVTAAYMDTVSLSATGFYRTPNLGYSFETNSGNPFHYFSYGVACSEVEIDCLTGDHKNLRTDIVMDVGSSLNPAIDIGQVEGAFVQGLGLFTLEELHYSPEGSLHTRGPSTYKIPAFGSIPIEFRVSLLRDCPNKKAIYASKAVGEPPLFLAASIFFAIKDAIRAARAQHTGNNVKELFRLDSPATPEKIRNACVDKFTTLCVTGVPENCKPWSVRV

| SMILES | inhibition at 50 µg/mL [1] [%] | IC50 [2] [µM] |
| --- | --- | --- |
| O=C/C=C/c1ccccc1 | 96.7 | 59 |
| O=C/C=C/c1ccccc1O [2-HYDROXYCINNAMALDEHYDE] | 94.2 | 98.5 |
| COC(=O)c1cccc(O[C@@H]2O[C@H](CO[C@@H]3OC[C@](O)(CO)[C@H]3O)[C@@H](O)[C@H](O)[C@H]2O)c1 [CINNACASOLIDE A] | 22.2 | > 112 |
| OC/C=C/c1ccccc1O[C@@H]1O[C@H](CO[C@@H]2OC[C@](O)(CO)[C@H]2O)[C@@H](O)[C@H](O)[C@H]1O [CINNACASOLIDE B] | 35.4 | > 113 |
| O=C(O)/C=C/c1ccccc1 [CINNAMIC ACID] | 93.4 | 178 |
| OC/C=C/c1ccccc1 [CINNAMIC ALCOHOL] | 47.6 | > 373 |
| COc1cc(/C=C/C=O)ccc1O [CONIFERYL ALDEHYDE] | 72.5 | 204 |
| O=C(O)CCc1ccccc1O[C@@H]1O[C@H](CO)[C@@H](O)[C@H](O)[C@H]1O [DIHYDROMELILOTOSIDE] | 45.4 | > 152 |

Further lines, results first:

| inhibition at 50 µg/mL [1] [%] | IC50 [2] [µM] | SMILES |
| --- | --- | --- |
| 95.8 | 85.1 | COc1ccccc1/C=C/C=O |
| 28.2 | > 85.2 | COc1cc(O[C@@H]2O[C@H](CO)[C@@H](O)[C@H](O)[C@H]2O)ccc1Oc1ccc(O[C@@H]2O[C@H](CO)[C@@H](O)[C@H](O)[C@H]2O)c(OC)c1 [CINNACASOLIDE C] |
| 22.4 | > 146 | COC(=O)CCc1ccccc1O[C@@H]1O[C@H](CO)[C@@H](O)[C@H](O)[C@H]1O [METHYL DIHYDROMELILOTOSIDE] |
| 73.2 | 196 | O=C(O)/C=C/c1ccccc1O [O-COUMARIC ACID] |
| 18.7 | > 117 | O[C@@H]1[C@@H](O)[C@@H](OC/C=C/c2ccccc2)O[C@H](CO[C@@H]2OC[C@H](O)[C@H](O)[C@H]2O)[C@H]1O [ROSAVIN] |
